Source: ChEMBL document CHEMBL1817567, “Design of benzimidazole- and benzoxazole-2-thione derivatives as inhibitors of bacterial hyaluronan lyase” (Eur J Med Chem, 2011)
Values after ≈ are worked out from the molar mass of the structure shown. Active and inactive are the calls of the source. No cut-off for these calls is given here.

How the values were obtained:
[1] = Inhibition of Streptococcus agalactiae hyaluronidase
Streptococcus agalactiae [2] = experiment: Inhibition of Streptococcus agalactiae 4755 hyaluronidase at 150 uM after 30 mins at pH 5.0 by turbidimetric analysis
Summary of the method: (§1)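 SagHyal4755 (2.9 ng) with BSA and hyaluronan (2 mg/ml stock) in citrate–phosphate/NaCl buffer pH 5.0, 3.8% DMSO final, 30 min at 37 °C. Stopped by alkaline 2.5% CTAB, then 20 min at 25 °C. Residual-substrate turbidity read at 600 nm; no-inhibitor sample = 100%, no-enzyme sample = 0% activity. Enzyme-free compound controls were run.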

Streptococcus agalactiae [3] = experiment: Inhibition of Streptococcus agalactiae 4755 hyaluronidase at 300 uM after 3 hrs at pH 7.4 by turbidimetric analysis
Summary of the method: (§2)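 Same turbidimetric hyaluronan-lyase assay at pH 7.4 (citrate–phosphate/NaCl): SagHyal4755 2.9 ng, hyaluronan (2 mg/ml stock), BSA, 3.8% DMSO final, 3 h at 37 °C. CTAB (2.5%, in 0.5 M NaOH) precipitation, 20 min at 25 °C, A600. Activity scaled between no-inhibitor and no-enzyme samples.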

[4] = biological target: T1, Hyaluronidase (Bos taurus) (UniProt Q8SQG8+Q5E985); experiment: Inhibition of bovine testes hyaluronidase at 200 uM after 30 mins at pH 5 by turbidimetric analysis; assay type: protein assay
[5] = biological target: T1, Hyaluronidase (Bos taurus); experiment: Inhibition of bovine testes hyaluronidase at 380 uM after 30 mins at pH 5 by turbidimetric analysis; assay type: protein assay
[6] = biological target: T1, Hyaluronidase (Bos taurus); experiment: Inhibition of bovine testes hyaluronidase at 49 uM after 30 mins at pH 5 by turbidimetric analysis; assay type: protein assay
[7] = biological target: T1, Hyaluronidase (Bos taurus); experiment: Inhibition of bovine testes hyaluronidase at 4200 uM after 30 mins at pH 5 by turbidimetric analysis; assay type: protein assay
[8] = biological target: T1, Hyaluronidase (Bos taurus); experiment: Inhibition of bovine testes hyaluronidase at 460 uM after 30 mins at pH 5 by turbidimetric analysis; assay type: protein assay
[9] = biological target: T1, Hyaluronidase (Bos taurus); experiment: Inhibition of bovine testes hyaluronidase at 180 uM after 30 mins at pH 5 by turbidimetric analysis; assay type: protein assay
[10] = biological target: T1, Hyaluronidase (Bos taurus); experiment: Inhibition of bovine testes hyaluronidase at 190 uM after 30 mins at pH 5 by turbidimetric analysis; assay type: protein assay
[11] = biological target: T1, Hyaluronidase (Bos taurus); experiment: Inhibition of bovine testes hyaluronidase at 170 uM after 30 mins at pH 5 by turbidimetric analysis; assay type: protein assay
[12] = biological target: T1, Hyaluronidase (Bos taurus); experiment: Inhibition of bovine testes hyaluronidase at 100 uM after 30 mins at pH 5 by turbidimetric analysis; assay type: protein assay
[13] = biological target: T1, Hyaluronidase (Bos taurus); experiment: Inhibition of bovine testes hyaluronidase at 400 uM after 30 mins at pH 5 by turbidimetric analysis; assay type: protein assay
[14] = biological target: T1, Hyaluronidase (Bos taurus); experiment: Inhibition of bovine testes hyaluronidase at 3800 uM after 30 mins at pH 5 by turbidimetric analysis; assay type: protein assay
[15] = biological target: T1, Hyaluronidase (Bos taurus); experiment: Inhibition of bovine testes hyaluronidase at 130 uM after 30 mins at pH 5 by turbidimetric analysis; assay type: protein assay
[16] = biological target: T1, Hyaluronidase (Bos taurus); experiment: Inhibition of bovine testes hyaluronidase at 63 uM after 30 mins at pH 5 by turbidimetric analysis; assay type: protein assay
[17] = biological target: T1, Hyaluronidase (Bos taurus); experiment: Inhibition of bovine testes hyaluronidase at 80 uM after 30 mins at pH 5 by turbidimetric analysis; assay type: protein assay
[18] = biological target: T1, Hyaluronidase (Bos taurus); experiment: Inhibition of bovine testes hyaluronidase at 2000 uM after 30 mins at pH 5 by turbidimetric analysis; assay type: protein assay
[19] = biological target: T1, Hyaluronidase (Bos taurus); experiment: Inhibition of bovine testes hyaluronidase at 150 uM after 30 mins at pH 5 by turbidimetric analysis; assay type: protein assay
[20] = Aqueous solubility of the compound in water; assay type: physicochemical
Summary of the method: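 Turbidity at 600 nm of test compound in DMSO added to citrate–phosphate buffer (pH 5 and pH 7.4), water and BSA (0.2 mg/ml stock), at various concentrations, read against a water reference. Enzyme testing used only concentrations showing no turbidity.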

[21] = Inhibition of Streptococcus agalactiae 4755 hyaluronidase at pH 7.4 after 3 hrs by turbidimetric analysis; summary of the method: as §2
[22] = Inhibition of Streptococcus agalactiae 4755 hyaluronidase at pH 7.4; summary of the method: as §2
[23] = Inhibition of Streptococcus agalactiae 4755 hyaluronidase at pH 5.0; summary of the method: as §1
[24] = Inhibition of Streptococcus agalactiae 4755 hyaluronidase at pH 5.0 after 30 mins by turbidimetric analysis; summary of the method: as §1
Streptococcus agalactiae [25] = experiment: Inhibition of Streptococcus agalactiae 4755 hyaluronidase at 2000 uM after 3 hrs at pH 7.4 by turbidimetric analysis; summary of the method: as §2
Streptococcus agalactiae [26] = experiment: Inhibition of Streptococcus agalactiae 4755 hyaluronidase at 200 uM after 3 hrs at pH 7.4 by turbidimetric analysis; summary of the method: as §2
Streptococcus agalactiae [27] = experiment: Inhibition of Streptococcus agalactiae 4755 hyaluronidase at 80 uM after 30 mins at pH 5.0 by turbidimetric analysis; summary of the method: as §1
Streptococcus agalactiae [28] = experiment: Inhibition of Streptococcus agalactiae 4755 hyaluronidase at 130 uM after 30 mins at pH 5.0 by turbidimetric analysis; summary of the method: as §1
[29] = Inhibition of Streptococcus agalactiae 4755 hyaluronidase after 30 mins by turbidimetric analysis; summary of the method: as §1
Streptococcus agalactiae [30] = experiment: Inhibition of Streptococcus agalactiae 4755 hyaluronidase at 4200 uM after 3 hrs at pH 7.4 by turbidimetric analysis; summary of the method: as §2
Streptococcus agalactiae [31] = experiment: Inhibition of Streptococcus agalactiae 4755 hyaluronidase at 4200 uM after 30 mins at pH 5.0 by turbidimetric analysis; summary of the method: as §1
Streptococcus agalactiae [32] = experiment: Inhibition of Streptococcus agalactiae 4755 hyaluronidase at 1000 uM after 3 hrs at pH 7.4 by turbidimetric analysis; summary of the method: as §2
Streptococcus agalactiae [33] = experiment: Inhibition of Streptococcus agalactiae 4755 hyaluronidase at 400 uM after 30 mins at pH 5.0 by turbidimetric analysis; summary of the method: as §1
Streptococcus agalactiae [34] = experiment: Inhibition of Streptococcus agalactiae 4755 hyaluronidase at 2000 uM after 30 mins at pH 5.0 by turbidimetric analysis; summary of the method: as §1
Streptococcus agalactiae [35] = experiment: Inhibition of Streptococcus agalactiae 4755 hyaluronidase at 63 uM after 30 mins at pH 5.0 by turbidimetric analysis; summary of the method: as §1

T1 sequence (Q5E985 whole entry, looked up): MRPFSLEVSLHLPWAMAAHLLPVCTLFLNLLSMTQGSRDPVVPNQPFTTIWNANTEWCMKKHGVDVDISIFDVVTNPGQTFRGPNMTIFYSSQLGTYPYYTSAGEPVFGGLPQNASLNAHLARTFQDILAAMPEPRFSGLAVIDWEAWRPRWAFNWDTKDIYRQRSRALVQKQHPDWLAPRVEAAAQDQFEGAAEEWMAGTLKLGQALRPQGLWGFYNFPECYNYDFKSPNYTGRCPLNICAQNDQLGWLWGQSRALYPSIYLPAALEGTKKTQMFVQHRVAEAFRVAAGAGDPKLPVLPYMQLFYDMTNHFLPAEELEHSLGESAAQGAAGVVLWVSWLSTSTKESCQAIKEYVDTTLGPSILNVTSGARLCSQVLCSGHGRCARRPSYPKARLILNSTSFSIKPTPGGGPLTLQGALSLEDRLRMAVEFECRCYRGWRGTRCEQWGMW
T1 sequence (Q8SQG8 whole entry, looked up): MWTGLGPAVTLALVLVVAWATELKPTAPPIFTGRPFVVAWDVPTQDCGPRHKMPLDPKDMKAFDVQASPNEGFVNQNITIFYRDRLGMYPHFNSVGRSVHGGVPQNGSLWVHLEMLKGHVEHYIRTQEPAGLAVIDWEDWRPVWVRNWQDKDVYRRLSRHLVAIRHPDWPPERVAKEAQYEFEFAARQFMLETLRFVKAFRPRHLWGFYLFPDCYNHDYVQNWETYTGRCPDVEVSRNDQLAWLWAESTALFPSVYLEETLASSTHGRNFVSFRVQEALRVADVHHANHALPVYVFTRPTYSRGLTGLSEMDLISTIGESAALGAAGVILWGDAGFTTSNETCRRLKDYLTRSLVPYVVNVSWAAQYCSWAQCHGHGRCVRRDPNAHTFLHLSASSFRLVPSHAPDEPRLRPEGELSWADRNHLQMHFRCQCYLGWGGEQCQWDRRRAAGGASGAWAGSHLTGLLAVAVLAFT

inhibition [4]	inhibition [5]	inhibition [6]	inhibition [7]	inhibition [8]	inhibition [9]	inhibition [10]	inhibition [11]	inhibition [12]	inhibition [13]	inhibition [14]	inhibition [15]	inhibition [16]	inhibition [17]	inhibition [18]	inhibition [19]	solubility [20] [µM]	IC50 [21] [µM]	other results	SMILES
																		IC50 [1]: 60 µM	CC1(C)[C@@H](O)CC[C@]2(C)[C@H]3C(=O)C=C4[C@@H]5C[C@@](C)(C(=O)O)CC[C@]5(C)CC[C@@]4(C)[C@]3(C)CC[C@@H]12 [ENOXOLONE]
inactive	inactive	inactive	inactive	inactive	inactive	inactive	inactive	inactive	inactive	inactive	inactive	inactive	inactive	inactive	inactive	150 (≈ 35 µg/mL)		inhibition (Streptococcus agalactiae [2]): inactive; inhibition (Streptococcus agalactiae [3]): inactive	CCCCCC(=O)n1c(=O)oc2ccccc21
inactive	inactive	inactive	inactive	inactive	inactive	inactive	inactive	inactive	inactive	inactive	inactive	inactive	inactive	inactive	inactive		16	IC50 [22]: 16 µM; IC50 [23]: 11 µM; IC50 [24]: 11 µM	CCCCCCCCCCn1c(-c2ccc(OS(N)(=O)=O)cc2)cc2ccc(OS(N)(=O)=O)cc21
inactive	inactive	inactive	inactive	inactive	inactive	inactive	inactive	inactive	inactive	inactive	inactive	inactive	inactive	inactive	inactive			inhibition (Streptococcus agalactiae [25]): 27%; IC50 [24]: 1300 µM	COC(=O)c1ccc2oc(=S)[nH]c2c1
inactive	inactive	inactive	inactive	inactive	inactive	inactive	inactive	inactive	inactive	inactive	inactive	inactive	inactive	inactive	inactive	80 (≈ 22.5 µg/mL)		inhibition (Streptococcus agalactiae [26]): 36%; inhibition (Streptococcus agalactiae [27]): 9%	O=C(/C=C/c1ccccc1)n1c(=S)oc2ccccc21
inactive	inactive	inactive	inactive	inactive	inactive	inactive	inactive	inactive	inactive	inactive	inactive	inactive	inactive	inactive	inactive	130 (≈ 32.4 µg/mL)	29	inhibition (Streptococcus agalactiae [28]): 51%	CCCCCC(=O)n1c(=S)oc2ccccc21
inactive	inactive	inactive	inactive	inactive	inactive	inactive	inactive	inactive	inactive	inactive	inactive	inactive	inactive	inactive	inactive			IC50 [29]: 4.2 µM; IC50 [24]: 4.2 µM	CCCCCCCCCCCCCCCC(=O)OC[C@H](O)[C@H]1OC(=O)C(O)=C1O [ASCORBYL PALMITATE]
inactive	inactive	inactive	inactive	inactive	inactive	inactive	inactive	inactive	inactive	inactive	inactive	inactive	inactive	inactive	inactive	4200 (≈ 749 µg/mL)		inhibition (Streptococcus agalactiae [30]): 28%; inhibition (Streptococcus agalactiae [31]): 19%	CCn1c(S)nc2ccccc21
inactive	inactive	inactive	inactive	inactive	inactive	inactive	inactive	inactive	inactive	inactive	inactive	inactive	inactive	inactive	inactive	400 (≈ 71.7 µg/mL)		inhibition (Streptococcus agalactiae [32]): 17%; inhibition (Streptococcus agalactiae [33]): 46%	CCn1c(=S)oc2ccccc21
inactive	inactive	inactive	inactive	inactive	inactive	inactive	inactive	inactive	inactive	inactive	inactive	inactive	inactive	inactive	inactive	2000 (≈ 354 µg/mL)	1470	inhibition (Streptococcus agalactiae [34]): inactive	CC(=O)n1c(=O)oc2ccccc21
inactive	inactive	inactive	inactive	inactive	inactive	inactive	inactive	inactive	inactive	inactive	inactive	inactive	inactive	inactive	inactive	63 (≈ 24.5 µg/mL)	17	inhibition (Streptococcus agalactiae [35]): 23%	CCCCCCCCCCCCCCCC(=O)n1c(=S)oc2ccccc21
